# Screening data as filed in PubChem BioAssay.
# PHOSPHO1 inh: PubChem AID 1565; Phosphoethanolamine/phosphocholine phosphatase (Homo sapiens), Q8TCT1; recombinant PHOSPHO1, absorbance phosphatase assay; inhibition, % at 13.3 µM; 1.1% of 290,000 active; in the data active = inhibition above about 60%
# Target sequence (Q8TCT1 whole entry, looked up): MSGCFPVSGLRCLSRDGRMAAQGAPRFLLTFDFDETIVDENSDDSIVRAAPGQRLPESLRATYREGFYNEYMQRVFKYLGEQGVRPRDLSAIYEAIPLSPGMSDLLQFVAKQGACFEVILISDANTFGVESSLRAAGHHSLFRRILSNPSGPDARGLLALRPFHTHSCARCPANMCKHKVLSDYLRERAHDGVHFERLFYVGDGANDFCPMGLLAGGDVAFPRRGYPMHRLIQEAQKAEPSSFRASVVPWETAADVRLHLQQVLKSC
# MrgX1 ag: agonists of human MrgX1 receptor, primary screen, HEK293 cells, Fluo-4 calcium flux; B-score at 10 µM; 0.44% of 310,000 active; Mas-related G-protein coupled receptor member X1 (Homo sapiens), Q96LB2; Fluo-4 calcium fluorescence, agonist mode; stronger effect = higher value;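 active = calcium response B-score plate-corrected fluorescence ratio at least 3 library SD, with starting fluorescence B-score inside 5 SD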
#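 System: HEK293 cells stably expressing human MrgX1 receptor; Dosing: test compound in the initial addition of three; Schedule: overnight plating, then 30 min 37 °C plus 30 min room-temperature dye loading; Detection: kinetic calcium dye fluorescence, Fluo-4 NW; Controls: per-plate positive and negative controls for Z′ factor.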
# RGS4 act: RGS4 potentiators or activators, primary screen, cell-based, HEK293 M3R inducible RGS4, calcium flux; carbachol calcium flux Fluo4; stronger effect = lower value; AID 463111, 2010; B-score at 10 µM; 0.92% of 310,000 active;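 active = B-score of the integrated calcium signal more than 4 SD below the library mean, with starting fluorescence not abnormally high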;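 note: negative B-score means reduced calcium response which marks RGS4 activation or potentiation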
#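 Reagent: ECmax carbachol challenge; Test system: M3R-expressing HEK293 line, RGS4 induced by doxycycline; Schedule: overnight RGS4 induction, 30 min dye load 37 °C, 20 min compound RT; Detection: calcium dye Fluo4 fluorescence; Read-out: Agonist-evoked peak-minus-minimum fluorescence over baseline, integrated ratio, B score.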
# MrgX1 antag: antagonists of human MrgX1 receptor, primary screen, HEK293 cells, Fluo-4 calcium flux; AID 588676, 2011; 1.3% of 310,000 active; B-score at 10 µM; Mas-related G-protein coupled receptor member X1 (Homo sapiens), Q96LB2; BAM8-22 antagonism; stronger effect = lower value;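 active = calcium-response B-score plate-corrected more than 3 library SD below zero, starting fluorescence within 5 deviations, no agonist response on first addition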;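 note: peak minus trough fluorescence over baseline after final BAM8-22 challenge near maximal dose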
# RGS4 block: RGS4 inhibitors, primary screen, cell-based, HEK293 M3R inducible RGS4, calcium flux | Regulator of G-protein signaling 4 (Homo sapiens), P49798 | Fluo-4 calcium flux; stronger effect = higher value; triggered by carbachol at its EC20 | B-score at 10 µM | 0.45% of 310,000 active | AID 463165, 2010;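 active = B-score, a plate-corrected calcium signal, over three deviations above library mean, with baseline fluorescence within five deviations of library mean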;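 note: RGS4 expression induced by doxycycline in cells with stable M3 receptor; B-score is computed from the integrated fluorescence ratio over baseline after carbachol; higher B-score means a larger calcium signal and so more RGS4 inhibition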
# Target sequence (P49798 whole entry, looked up): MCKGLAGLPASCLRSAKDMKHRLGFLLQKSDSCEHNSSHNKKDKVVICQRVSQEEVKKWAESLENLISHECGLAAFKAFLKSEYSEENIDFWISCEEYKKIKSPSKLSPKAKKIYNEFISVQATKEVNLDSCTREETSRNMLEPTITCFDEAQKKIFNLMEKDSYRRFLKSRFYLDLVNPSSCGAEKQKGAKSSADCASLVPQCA
# MrgX1 allo act: positive allosteric modulators of MrgX1, primary screen, HEK293 cells, Fluo-4 calcium flux | FDSS; stronger effect = higher value | B-score at 10 µM | 0.63% of 310,000 active | AID 588675, 2011;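 active = plate-corrected calcium response at least 3 library SD above typical, normal starting fluorescence, not activating the receptor alone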;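 note: compound read alongside a low EC10 to EC30 dose of BAM8-22 agonist; peak minus trough fluorescence over baseline measured at the second addition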
# RGS4 act valid: reduced carbachol calcium response, RGS4-induced M3R cells, confirmation, RGS4 activator project, cell-based, HEK293 M3R/RGS4 inducible, calcium flux, duplicate. carbachol calcium flux Fluo4. shares compounds with RGS4 act. 89% of 1,100 active. inhibition, % at 10 µM;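 active = inhibition above 3 SD of the buffer control wells, cut at about 41% in these data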;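 note: signal is the integrated peak-minus-minimum Fluo4 fluorescence over baseline ratio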
# M3R Ca counter: counter-screen for RGS4 activators: effect in non-induced cells; shares compounds with RGS4 act; HEK293 M3R non-induced RGS4, Fluo4 calcium flux; after carbachol challenge at its EC90; inhibition, % at 10 µM; 82% of 1,100 active;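 active = inhibition exceeding 3 SD of buffer-only control wells, cut at about 26% in these data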;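 note: percent drop in integrated peak-minus-baseline over baseline Fluo4 ratio after carbachol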
# Active calls of the source: *; i = inactive; . = not tested or not shown. Sampled rows, rich in hits. Any-hit rate of the full collection: about 4.5%.
SMILES,PHOSPHO1 inh,MrgX1 ag,RGS4 act,MrgX1 antag,RGS4 block,MrgX1 allo act,RGS4 act valid,M3R Ca counter
COc1ccc(N2C(=O)CSC23C(=O)N2CCCc4cccc3c42)cc1 (stereo not drawn),12,i,-8.3*,i,i,i,92*,89*
COc1cccc(Cc2n[nH]c(=S)n2Cc2ccco2)c1,-36,i,-10*,i,i,i,60*,84*
COc1ccc(-c2csc(N3CCN(c4cc(C)nc5ccccc45)CC3)n2)cc1OC,-9,i,-8.5*,i,i,i,92*,86*
CCOc1ccc(Cc2n[nH]c(=S)n2Cc2ccccc2)cc1,-3,i,-8.8*,i,i,i,61*,84*
O=C(CN1CCCCC1)c1c[nH]c2ccccc12,10,i,i,i,i,i,.,.
CCN(CC)S(=O)(=O)c1ccc(NC(=O)COC(=O)CNS(=O)(=O)/C=C/c2ccccc2)cc1,0,i,i,i,i,i,.,.
CCOC(=O)CC(NC(=O)c1cc2cccc(OC)c2oc1=O)c1ccc(OC)cc1 (stereo not drawn),32,i,i,i,i,i,.,.
C=CCSC(=C(C#N)C#N)c1cc2c([nH]1)CCCC2,57,i,-9.2*,i,i,i,90*,32*
N#Cc1c(N2CCN(C(=O)c3ccco3)CC2)nc(-c2ccccc2)c2c1CCCC2,1,i,-8.2*,i,i,i,91*,48*
CC1(C)CC(=O)C(C=Nc2ccccc2C(=O)O)=C(O)C1,23,i,i,i,i,i,.,.
COCCCNC(=O)c1c(N)n(/N=C/c2cccs2)c2nc3ccccc3nc12,16,i,-8.1*,i,i,i,0,0
c1ccc(COc2ccc(OCCCN3CCCCC3)cc2)cc1,3,i,-7.7*,i,i,i,90*,63*
O=C1CC(c2ccco2)Cc2nc(N3CCN(Cc4ccc5c(c4)OCO5)CC3)ncc21 (stereo not drawn),-56,i,-8.9*,i,i,i,88*,65*
COc1ccccc1CN1CCC(CNS(=O)(=O)c2cc(-c3onc(C)c3C)ccc2OC)CC1,40,i,-8*,i,i,i,90*,65*
CCN1N=C(c2ccccc2)Cn2c1nc1ccccc12,11,i,i,i,i,i,.,.
CC1(C(O)(C#CC[N+]2(C)CCCCC2)c2ccccc2)CCCC1 (stereo not drawn),49,i,-15*,i,i,i,92*,95*
Nc1sc2c(c1C(=O)c1ccccc1)CCCC2,53,i,i,i,i,i,.,.
O=C(Nc1ccccc1OC(F)F)c1ccc(-n2cncn2)c([N+](=O)[O-])c1,.,i,i,i,i,i,.,.
CCN1CCN(c2nc(-c3ccccc3)c3ccccc3n2)CC1,36,i,-8.6*,i,i,i,82*,40*
Cc1nc2nc(C)c(NS(=O)(=O)c3ccc4c(c3)CCCC4)c(=O)n2[nH]1,0,i,i,i,i,i,.,.
c1ccc(CC2CCN(C3=Nc4cccc5cccc3c45)CC2)cc1,22,i,-9.1*,-5.7*,i,i,94*,98*
